# From PubChem BioAssay
# OX1R antag-1: human HCRTR1 antagonism; O43613; CHO/OX1R cells, Fluo-8 calcium fluorescence, orexin A; inhibition, % at 5 µM; hit rate 0.43% among 330,000; AID 434989;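 active means inhibition above its plate's threshold, mean inhibition of all tested compounds on the plate plus 3 SD, cut at about 37% in these data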;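 further: 0% = orexin A challenge wells and 100% = SB-334867-A antagonist wells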
# TAAR1 antag: human TAAR1 antagonism; Q96RJ0; CHO RD-HGA16 TAAR1, Fluo-8 calcium fluorescence, antagonist; inhibition, % at 3 µM; hit rate 1.5% among 360,000; AID 624466;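 active means inhibition above a per-plate cutoff, the mean inhibition of test compounds on that plate plus 3 SD, cut at about 49% in these data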;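 further: 0% = DMSO plus EC80 beta-PEA response and 100% = DMSO alone without agonist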
# Target sequence (Q96RJ0 whole entry, looked up): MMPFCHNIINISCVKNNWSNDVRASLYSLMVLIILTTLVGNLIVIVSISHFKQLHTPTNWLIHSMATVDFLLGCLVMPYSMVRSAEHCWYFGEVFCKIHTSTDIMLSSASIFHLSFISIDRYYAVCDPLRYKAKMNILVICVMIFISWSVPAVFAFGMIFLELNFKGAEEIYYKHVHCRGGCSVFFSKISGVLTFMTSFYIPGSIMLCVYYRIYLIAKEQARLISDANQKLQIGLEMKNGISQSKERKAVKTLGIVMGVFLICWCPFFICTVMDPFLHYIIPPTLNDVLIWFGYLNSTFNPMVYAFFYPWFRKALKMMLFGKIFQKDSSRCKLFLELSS
#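 Material: CHO RD-HGA16 cells bearing hTAAR1; compound dosing: one-point dosing, 3 µM nominal final; schedule: dye loading 75 min at 37 °C, then 30 min room temperature; measured by: calcium fluorescence with Fluo-8; control set: vehicle and agonist controls; replication: n of 1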
# GPR7 antag: human neuropeptides B/W receptor 1 antagonism; hit rate 1.1% among 290,000; inhibition, % at 4.4 µM; GPR7-expressing cells, fluorescence antagonist assay; P48145; AID 1861; in the data active means inhibition above about 16%, passing the limit was not always enough;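 further: cells stimulated with the agonist NPW; 0% = agonist with vehicle and 100% = vehicle without agonist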
# Target sequence (P48145 whole entry, looked up): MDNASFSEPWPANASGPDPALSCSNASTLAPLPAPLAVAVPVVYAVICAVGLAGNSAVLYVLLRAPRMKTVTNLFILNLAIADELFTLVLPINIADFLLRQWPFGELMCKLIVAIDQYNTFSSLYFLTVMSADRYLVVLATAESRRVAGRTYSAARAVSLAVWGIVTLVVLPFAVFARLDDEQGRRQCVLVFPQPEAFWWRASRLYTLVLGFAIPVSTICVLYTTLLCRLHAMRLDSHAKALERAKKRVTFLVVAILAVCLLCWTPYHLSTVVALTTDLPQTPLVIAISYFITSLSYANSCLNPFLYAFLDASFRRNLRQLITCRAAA
# CHO parental Ca: signal in parental CHO cells, OX1R antagonist counter-screen | parental CHO-K1, ATP-induced calcium, Fluo-8 fluorescence | inhibition, % at 5.6 µM | hit rate 0.63% among 330,000 | AID 463079;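 active means inhibition above that plate's mean sample inhibition plus 3 SD, cut at about 26% in these data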;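 further: 0% = ATP-challenged DMSO wells and 100% = DMSO wells without ATP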
#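 material = parental CHO cells | also added = ATP as calcium-mobilizing challenge | dosing = single point at 5.6 µM | detection = intracellular calcium via Fluo-8 no-wash fluorescent dye | read-out = % inhibition | benchmarks = low control ATP plus DMSO, high control DMSO only | repeats = one well per compound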
# TAAR1 agonist: agonists of human TAAR1; Q96RJ0; CHO RD-HGA16 TAAR1, Fluo-8 calcium fluorescence; vehicle wells 0%, saturating PEA agonist 100%; activation, % at 3 µM; hit rate 0.99% among 360,000; AID 624467;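 active means activation above the mean activation of all test compounds in the run plus 3 SD, cut at about 38% in these data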
#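 System: CHO RD-HGA16 cells carrying human TAAR1 plus Gα16; Incubation: 17-24 h seeding, 75 min 37 °C dye, 30 min RT; Measured by: Fluo-8 fluorescence, 5 s baseline then 140 s kinetic read; Control set: DMSO and PEA EC100; Replication: single well for each compound.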
# OX1R antag-2: antagonists of human orexin 1 receptor (OX1R); O43613; OX1R-expressing cells, FRET antagonist read-out; inhibition, % at 6.6 µM; hit rate 1.8% among 330,000; in the data active means inhibition mostly above about 38%, no sharp cut-off; inactive means mostly below about 40%;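 further: 0% = agonist challenge alone and 100% = reference antagonist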
# Numbers without * were called inactive; x = not tested or not shown; ! = not confirmed by another sample. An excerpt weighted towards active compounds, which were near 4.5% of everything screened.
SMILES,OX1R antag-1,TAAR1 antag,GPR7 antag,CHO parental Ca,TAAR1 agonist,OX1R antag-2
Cc1ccc(N(C)S(=O)(=O)c2ccc3c(c2)CC(C)N3C(=O)C2CC2)cc1 (stereo not drawn),-29,49*,7,-1,-1,4
COC(=O)C1=C(N)N(c2ccccc2C(F)(F)F)C2=C(C(=O)CCC2)C1c1ccc2c(c1)OCO2 (stereo not drawn),-20,17,16,48*,1,16
C[C@H](CO)N1C[C@H](C)[C@@H](CN(C)C(=O)c2ccncc2)OCc2cn(nn2)CCCC1=O,x,-3,x,x,2,x
CCn1cc(/C=C(\NC(=O)c2ccccc2Cl)C(=O)NCCN2CCOCC2)c2ccccc21,-32,9,-9,-20,6,13
O=C(OC1CCOC1=O)c1cc(-c2ccc(Br)cc2)nc2ccccc12 (stereo not drawn),-8,1,-1,-20,3,13
COCCn1c(-c2ccccc2)csc1=Nc1cccnc1,-31,17,-4,-19,9,29
O=C(CSc1nc2ccc(NC(=O)c3ccccc3C(=O)O)cc2s1)Nc1c(Cl)cccc1Cl,-7,-22,2,-3,-1,30
CCOC(=O)c1ccc(S(=O)(=O)NNC(=O)Cc2csc(C)n2)cc1,-2,-1,x,2,1,-1
CC(C)(C)CNc1cc(N2CCCC2)ccc1[N+](=O)[O-],-14,x,-7,-14,x,9
O=C(Nc1cccc(Cl)c1)C1CCCN(S(=O)(=O)c2ccc(F)cc2)C1 (stereo not drawn),-5,39,-4,-17,5,42*
CCc1c(C2(O)CCCCC2)[nH]c2ccc(C(F)(F)F)cc12,35,4,-16,40*,-1,59*
NC(=O)c1nsc(C(=O)N(c2ccc3c(c2)OCCO3)C(C(=O)NCC2CCCO2)c2ccc(F)cc2)c1N (stereo not drawn),-34,11,-1,-27,-1,-10
CN(Cc1nc2ccccc2c(=O)[nH]1)C(=O)c1cccc(S(=O)(=O)N2CCCC2)c1,-24,3,x,-14,0,3
O=C(CSc1ccc(-c2cccc([N+](=O)[O-])c2)nn1)N1CCCC1,-16,-24,2,-15,0,72*
Cc1ccc(Cl)cc1N1CCN(C(=O)CCS(=O)(=O)c2ccc3c(c2)NC(=O)CO3)CC1,17,63*,-4,-11,16,17
COC(=O)c1ccc(CN2C(=O)C(C)N(C(=O)c3c(F)cccc3F)c3ccccc32)cc1 (stereo not drawn),-29,83*,8,-13,42*,5
O=C1NC(=S)S/C1=C/c1ccc(N2CCOCC2)o1,1,x,-8,-3,x,29
N=c1n(CCN2CCCCC2)c2ccccc2n1CC(=O)c1cccc([N+](=O)[O-])c1,-31,-13,-8,-25,-1,30
COc1ccc(C2(C)NC(=O)N(CC(=O)Nc3ccc(Br)cc3F)C2=O)cc1OC (stereo not drawn),-9,-13,1,-8,4,18
COc1ccc(C(C)(C)NC(=O)C2CCC(=O)N(C3CCCC3)C2)cc1OC (stereo not drawn),-2,-5,0,5,0,34
COc1ccc(C(CNC(=O)c2cccc(S(=O)(=O)N3CCCCC3)c2)N2CCCC2)cc1 (stereo not drawn),-26,-6,x,-26,10,3
C/C(N)=C(/C#N)C(=O)CSc1nc2ccccc2c(=O)n1CCCO,18,6,-5,-6,1,9
CC(=O)c1c(C)[nH]c(C(=O)OCC(=O)Nc2cccc(S(=O)(=O)N3CCCC3)c2)c1C,39*,50*,3,29,15,13
CCOC(=O)c1[nH]c2ccc(Cl)cc2c1NC(=O)/C=C/c1ccc2c(c1)OCO2,-1,1,-1,-7,2,6
CNc1nc(-c2ccc3c(c2)CCN3C(=O)c2ccccc2F)cs1,x,53*,-2,x,2,x
SMILES,OX1R antag-1,TAAR1 antag,GPR7 antag,CHO parental Ca,TAAR1 agonist,OX1R antag-2
Cc1ccc(C(=O)NCC2CCCN2S(=O)(=O)c2cccs2)cc1C (stereo not drawn),-18,-2,x,-7,0,34*
CC(=O)Nc1ccc(NC(=O)COC(=O)C2(c3ccc(Cl)cc3)CCCC2)cc1,-12,49*,2,-4,39*,17
COc1ccccc1N1CCN(S(=O)(=O)c2ccc(F)cc2)CC1,-13,3,-5,-5,38*,-1
COCc1[nH]nc2c1C(c1ccc(C)cc1)NC2=O (stereo not drawn),x,-7,x,x,1,x
CCCCN1C(=O)/C(=C/C=C2/CC(C)(C)CN2C)SC1=S,46*,17,5,47*,26,29
COCCCNC(=S)N1CCN(c2nc(-c3ccc(Cl)cc3)cs2)CC1,x,62*,x,x,4,x
O=C(N[C@@H](Cc1cccnc1)C(=O)N1CCC[C@H]1C(=O)NC1CCCC1)c1cccs1,x,-16,x,x,1,x
CCC(=O)N1CCc2cc(S(=O)(=O)NC(C(=O)N3CCN(c4ccc(F)cc4)CC3)C(C)C)ccc21 (stereo not drawn),-29,-5,-16,-21,1,25
COc1ccc(/C=C(\NC(=O)c2ccco2)C(=O)NCCc2nc3ccccc3[nH]2)cc1,32,-41,-18,-23,0,46*
CCOC(=O)c1c(C)[nH]c2c1cc(O)c1ccccc12,-8,10,4,2,5,43*
COc1ccc(OC)c(NC(=O)c2ccc(-c3cccs3)cc2)c1,-11,17,5,-16,-2,55*
Cc1ccc(Cn2nnc3c(=O)n(CC(=O)OCc4ccccc4)cnc32)cc1,36,21,5,31*,9,9
O=C1CCCN1CCCNc1nc(NCc2cccs2)nc2ccsc12,x,99*,x,x,92*,x
Cc1nn(-c2cc(C(F)(F)F)ccc2Cl)c2nc(C(Cl)(Cl)Cl)[nH]c(=O)c12,-12,-6,-6,-7,-2,40*
Cc1cccn2c(=O)c3cc(C(=O)NCc4ccccc4)c(=N)n(CCCN4CCOCC4)c3nc12,x,-21,x,x,0,x
Clc1ccc(Nc2nnc(-c3ccc4c(c3)OCO4)o2)cc1,x,4,x,x,1,x
Cc1cccn2c(=O)c3cc(C(=O)NCc4cccnc4)c(=N)n(CC4CCCO4)c3nc12 (stereo not drawn),-19,-8,-6,-3,-2,70*
COC(=O)C1=C(C)N(Cc2ccc(C(F)(F)F)cc2)C(=NCc2ccccc2C(F)(F)F)NC1c1ccc(Cl)cc1 (stereo not drawn),x,7,x,x,3,x
CCN(C[C@H]1N[C@@](Cc2ccccc2)(C(=O)OC)[C@H]2C(=O)N(Cc3ccccc3)C(=O)[C@@H]12)C(=O)Nc1ccc(C(F)(F)F)cc1,29,2,x,10,7,37*
CCOC(=O)C1CCCN(C(=O)c2ccccc2NS(=O)(=O)c2ccc(F)cc2)C1 (stereo not drawn),-24,2,x,-11,2,19
O=C1c2ccccc2S(=O)(=O)N1Cc1ccccc1[N+](=O)[O-],-2,0,-12,-5,2,13
COc1ccc(OC)c(/C=C/C(=O)Nc2ccc3c(c2)CCC3)c1,-26,6,-9,-10,-1,69*
O=C(COc1ccccc1F)c1ccc(O)cc1O,-3,7,-8,6,1,13
